Assay results as given in article PMC2234573 (The Journal of General Physiology, 2004).
Read-outs that look alike come from different tables or passages of the source.

How the values were obtained:
TrpM2 = conditions: cytosolic, ref Perraud et al., 2001, Sano et al.; cited from earlier work
[1] = system: Ca^2+- and ATP-sensitive nonselective cation channels (CA-NSCs); assay: Excised inside-out patch recording of CA-NSC channel gating; assay type: biochemical, rat; conditions: for Inhibition of Po / effect on gating (in words): cytosolic exposure, Fig. 3 A; for Prevention of inhibition by concomitantly added ATP (in words): Fig. 3 B, 100 μM ATP for PI(4,5)P2
TrpM4b = conditions: ref Nilius et al., 2004, cited from earlier work
[2] = system: CA-NSC channels present in astrocytes; conditions: ref Chen et al., 2003; cited from earlier work
[3] = system: Ca^2+- and ATP-sensitive nonselective cation channels (CA-NSCs); assay: Ensemble fitting of kinetic binding models to the dose response curves; assay type: biochemical, rat; conditions: noncompetitive model with allosteric destabilization, one subunit
How it was run: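 Custom software ensemble-fits the two-ligand extensions of a reversible-binding scheme to 18 normalized dose response curves (Po, opening and closing rates) from inside-out patches. Error function is summed squared differences between predicted and measured values. Open-state Kds are constrained by microscopic reversibility. Unliganded opening rate is fixed at its average (−40 mV, 1 mM cytosolic Ca2+).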

[4] = system: Ca^2+- and ATP-sensitive nonselective cation channels (CA-NSCs); assay type: biochemical, rat; conditions: for Effect on the i([DV]) dose response curve (in words): 1 mM nucleotide
How it was run: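 Inside-out patches from rat brain capillary endothelial cells, cultured 5–6 d, at 25°C. Pipette: 140 mM NaCl, 30 μM benzamil, pH 7.4. Bath: 140 mM KCl or NMDG-Cl, pH 7.1, plus 1 mM CaCl2. i(V) is recorded ± 70 μM DV. KCl data get linear fits; NMDG data get GHK fits with asymptotic negative-potential slope. Currents at −40 mV ± 1 mM nucleotide are normalized to in-patch control and Hill-fitted.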

[5] = read-out: K1/2 for inhibition of opening rate, 1 mM Ca2+ i, Vm −40 mV, no DV, Hill fit, deactivated channels

Compound: Nc1ncnc2c1ncn2[C@@H]1O[C@H](COP(=O)(O)OP(=O)(O)OC[C@H]2OC(O)[C@H](O)[C@@H]2O)[C@@H](O)[C@H]1O (stereo partly drawn) [ADP-ribose]
- Effect on TrpM2 (in words) (TrpM2): activated
- Inhibition of Po / effect on gating (in words) ([1]; 1 mM Ca2+ i, −40 mV): inhibited to a variable extent

Compound: Nc1ncnc2c1ncn2[C@@H]1O[C@H](COP(=O)(O)OP(=O)(O)O)[C@@H](O)[C@H]1O [ADP]
- IC50 [1, 5]: 4.3 ± 0.5 µM
- Increase of K1/2 for inhibition of Po caused by DV ([1]; ~1.6 μM DV vs no DV): ~20 ×
- Inhibition of TrpM4b (in words) (TrpM4b): the most potent inhibitor
- Nucleotide sensitivity of astrocyte CA-NSC channels (in words) [2]: insensitive
- Predicted decrease in nucleotide affinity brought upon by DV binding [3]: ~10^5 fold
- Effect on the i([DV]) dose response curve (in words) [4]: not altered

Compound: Nc1ncnc2c1ncn2[C@@H]1O[C@H](COP(=O)(O)OP(=O)(O)NP(=O)(O)O)[C@@H](O)[C@H]1O [AMPPNP]
- Inhibition of Po / effect on gating (in words) ([1]; 1 mM Ca2+ i, −40 mV): effectively inhibited

Compound: Nc1ncnc2c1ncn2[C@@H]1O[C@H](COP(=O)(O)O)[C@@H](O)[C@H]1O [AMP]
- Po ([1]; 1 mM AMP in the presence of ~8 μM DV): ~0.25
- IC50 [1, 5]: 1.1 ± 0.2 µM
- Increase of K1/2 for inhibition of Po caused by DV ([1]; ~8 μM DV vs no DV): ~90 ×
- Nucleotide sensitivity of astrocyte CA-NSC channels (in words) [2]: insensitive
- Predicted decrease in nucleotide affinity brought upon by DV binding [3]: ~10^3 fold
- Effect on the i([DV]) dose response curve (in words) [4]: not altered

Compound: Nc1ncnc2c1ncn2[C@@H]1O[C@H](COP(=O)(O)OP(=O)(O)OP(=O)(O)O)[C@@H](O)[C@H]1O [ATP]
- Increase of K1/2 for inhibition of Po ([1]; 10 mM vs 1 mM Ca2+ i): ~3 fold
- Opening rate (normalized) ([1]; (b) 10 μM total ATP, 1 mM free Ca2+, 2 mM free Mg2+): 0.62 ± 0.12 (n = 3)
- Opening rate (normalized) ([1]; (c) 10 μM total ATP, 10 mM free Ca2+, 2.01 mM free Mg2+): 0.61 ± 0.10 (n = 4)
- Opening rate (normalized) ([1]; (d) 100 μM total ATP, 1 mM free Ca2+, 0.184 mM free Mg2+): 0.094 ± 0.043 (n = 6)
- Opening rate (normalized) ([1]; (e) 100 μM total ATP, 1 mM free Ca2+, 2.03 mM free Mg2+): 0.10 ± 0.03 (n = 14)
- Opening rate (normalized) ([1]; (f) 100 μM total ATP, 1 mM free Ca2+, 9.91 mM free Mg2+): 0.16 ± 0.06 (n = 6)
- IC50 ([1]; read-out: K1/2 for inhibition of Po, 1 mM Ca2+ i, −80 mV): 7.3 ± 1 µM
- IC50 ([1]; read-out: K1/2 for inhibition of Po, 10 mM Ca2+ i, −40 mV): 52 ± 6 µM
- IC50 ([1]; read-out: K1/2 for inhibition of Po, freshly excised (~10 s) channels in 100 μM Ca2+, −40 mV, tentative analysis): 34 ± 3 µM
- IC50 [1, 5]: 11 ± 2 µM
- IC50 ([1]; read-out: K1/2 for inhibition of opening rate, 1 mM Ca2+ i, −80 mV): 8.4 ± 2 µM
- IC50 ([1]; read-out: K1/2 for inhibition of opening rate, 10 mM Ca2+ i, −40 mV): 14 ± 5 µM
- IC50 ([1]; read-out: K1/2 for inhibition of opening rate, freshly excised (~10 s) channels in 100 μM Ca2+, −40 mV, tentative analysis): 15 ± 2 µM
- Increase of K1/2 for inhibition of Po caused by DV ([1]; ~1.6 μM DV vs no DV): ~40 ×
- Decrease of K1/2 for inhibition of Po ([1]; −80 mV vs −40 mV): ≈ 2 fold
- Fraction of TrpM4b current insensitive to nucleotide (TrpM4b; even millimolar [ATP]): ~20%
- Nucleotide sensitivity of astrocyte CA-NSC channels (in words) [2]: inhibited
- Predicted decrease in nucleotide affinity brought upon by DV binding [3]: ~200 fold
- Effect on the i([DV]) dose response curve (in words) [4]: not altered

Compound: Nc1ncnc2c1ncn2[C@@H]1O[C@H](CO)[C@@H](O)[C@H]1O [Ado, adenosine]
- Prevention of inhibition by concomitantly added ATP (in words) [1]: none
- Inhibition of Po / effect on gating (in words) ([1]; 1 mM Ca2+ i, −40 mV): inhibited only at high concentrations

Compound: Nc1nc2c(ncn2[C@@H]2O[C@H](COP(=O)(O)OP(=O)(O)OP(=O)(O)O)[C@@H](O)[C@H]2O)c(=O)[nH]1 [GTP]
- Inhibition of Po / effect on gating (in words) ([1]; 1 mM Ca2+ i, −40 mV): compatible with inhibition
- Inhibition of TrpM4b (in words) (TrpM4b): poor inhibitors

Compound: Nc1ncnc2c1ncn2[C@@H]1O[C@H](COP(=O)(O)OP(=O)(O)OC[C@H]2O[C@@H]([n+]3cccc(C(=O)O)c3)[C@H](O)[C@@H]2O)[C@@H](O)[C@H]1OP(=O)(O)O [NAADP]
- Inhibition of Po / effect on gating (in words) ([1]; 1 mM Ca2+ i, −40 mV): inhibited to a variable extent

Compound: NC(=O)C1=CN([C@@H]2O[C@H](COP(=O)(O)OP(=O)(O)OC[C@H]3O[C@@H](n4cnc5c(N)ncnc54)[C@H](O)[C@@H]3O)[C@@H](O)[C@H]2O)C=CC1 [NADH]
- Inhibition of Po / effect on gating (in words) ([1]; 1 mM Ca2+ i, −40 mV): inhibited to a variable extent

Compound: NC(=O)C1=CN([C@@H]2O[C@H](COP(=O)(O)OP(=O)(O)OC[C@H]3O[C@@H](n4cnc5c(N)ncnc54)[C@H](OP(=O)(O)O)[C@@H]3O)[C@@H](O)[C@H]2O)C=CC1 [NADPH]
- Inhibition of Po / effect on gating (in words) ([1]; 1 mM Ca2+ i, −40 mV): inhibited to a variable extent

Compound: NC(=O)c1ccc[n+]([C@@H]2O[C@H](COP(=O)([O-])OP(=O)(O)OC[C@H]3O[C@@H](n4cnc5c(N)ncnc54)[C@H](OP(=O)(O)O)[C@@H]3O)[C@@H](O)[C@H]2O)c1 [NADP^+]
- Inhibition of Po / effect on gating (in words) ([1]; 1 mM Ca2+ i, −40 mV): inhibited to a variable extent

Compound: NC(=O)c1ccc[n+]([C@@H]2O[C@H](COP(=O)([O-])OP(=O)(O)OC[C@H]3O[C@@H](n4cnc5c(N)ncnc54)[C@H](O)[C@@H]3O)[C@@H](O)[C@H]2O)c1 [NAD^+]
- Effect on TrpM2 (in words) (TrpM2): activated
- Inhibition of Po / effect on gating (in words) ([1]; 1 mM Ca2+ i, −40 mV): inhibited to a variable extent

Compound: O=P(O)(O)OC[C@H]1O[C@H](OP(=O)(O)OP(=O)(O)O)[C@H](O)[C@@H]1O [PRPP, phospho-ribosyl-PP]
- Prevention of inhibition by concomitantly added ATP (in words) [1]: none
- Inhibition of Po / effect on gating (in words) ([1]; 1 mM Ca2+ i, −40 mV): failed to inhibit channel activity

Compound: O=P(O)(O)O [Pi, Inorganic phosphate]
- Prevention of inhibition by concomitantly added ATP (in words) [1]: none
- Inhibition of Po / effect on gating (in words) ([1]; 1 mM Ca2+ i, −40 mV): had little effect

Compound: O=c1ccn([C@@H]2O[C@H](COP(=O)(O)OP(=O)(O)OP(=O)(O)O)[C@@H](O)[C@H]2O)c(=O)[nH]1 [UTP]
- Inhibition of Po / effect on gating (in words) ([1]; 1 mM Ca2+ i, −40 mV): compatible with inhibition
- Inhibition of TrpM4b (in words) (TrpM4b): poor inhibitors

Compound: N=c1c2ncn3c2ncn1[C@@H]1O[C@H](COP(=O)(O)OP(=O)(O)OC[C@H]2O[C@@H]3[C@H](O)[C@@H]2O)[C@@H](O)[C@H]1O [cADP-ribose]
- Prevention of inhibition by concomitantly added ATP (in words) [1]: none
- Inhibition of Po / effect on gating (in words) ([1]; 1 mM Ca2+ i, −40 mV): failed to inhibit channel activity

Compound: Nc1nc2c(ncn2[C@@H]2O[C@@H]3COP(=O)(O)O[C@H]3[C@H]2O)c(=O)[nH]1 [cGMP]
- Prevention of inhibition by concomitantly added ATP (in words) [1]: none
- Inhibition of Po / effect on gating (in words) ([1]; 1 mM Ca2+ i, −40 mV): failed to affect gating

Compound: [O]=[V]([O-])([O-])[O-] [orthovanadate]
- Effect of vanadate solution on CA-NSC gating (in words) ([1]; 1-mM vanadate solution, 1 mM Ca2+ i): robust stimulation of channel gating to a Po close to unity
- Increase in single-channel current size ([4]; 1-mM orthovanadate solution (untreated, contains trace DV)): ~30%

Compound: O=P(O)(O)OP(=O)(O)O [pyrophosphate]
- Inhibition ([1]; 2 mM, n = 4): 92 ± 2%

Compound: O=C[C@H](O)[C@H](O)[C@H](O)COP(=O)(O)O [ribose-5P]
- Prevention of inhibition by concomitantly added ATP (in words) [1]: none
- Inhibition of Po / effect on gating (in words) ([1]; 1 mM Ca2+ i, −40 mV): failed to inhibit channel activity

Compound: phosphatidyl inositol 4,5-bisphosphate [PI(4,5)P2]
- Inhibition of Po / effect on gating (in words) ([1]; 1 mM Ca2+ i, −40 mV): affected neither CA-NSC gating
